# In ChEMBL document CHEMBL1158507, “Development of substituted 6-[4-fluoro-3-(piperazin-1-ylcarbonyl)benzyl]-4,5-dimethylpyridazin-3(2H)-ones as potent poly(ADP-ribose) polymerase-1 (PARP-1) inhibitors active in BRCA deficient cells” (Bioorg Med Chem Lett, 2010):
# The source made the active and inactive calls. The rule behind the calls is not given here.
# Tests used:
# HeLa [1] = test: Antiproliferative activity against BRCA1 deficient human HeLa cells; assay type: functional
# Outline: (§1)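 Antiproliferation in HeLa cells, BRCA1-deficient and BRCA wild-type lines. Read-out is CC50 in nM. Values are means of at least two experiments.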
# HeLa [2] = test: Antiproliferative activity against BRCA1 expressing human HeLa cells; assay type: functional; outline: as §1
# [3] = Intrinsic clearance in rat liver microsomes; assay type: ADME, Microsome
# [4] = Intrinsic clearance in human liver microsomes; assay type: ADME, Microsome
# [5] = Oral bioavailability in rat; assay type: ADME, organism-based; conditions: in vivo
# [6] = target: Poly [ADP-ribose] polymerase 1 (Homo sapiens, UniProt P09874)
# Poly [ADP-ribose] polymerase 1, sequence (P09874 whole entry): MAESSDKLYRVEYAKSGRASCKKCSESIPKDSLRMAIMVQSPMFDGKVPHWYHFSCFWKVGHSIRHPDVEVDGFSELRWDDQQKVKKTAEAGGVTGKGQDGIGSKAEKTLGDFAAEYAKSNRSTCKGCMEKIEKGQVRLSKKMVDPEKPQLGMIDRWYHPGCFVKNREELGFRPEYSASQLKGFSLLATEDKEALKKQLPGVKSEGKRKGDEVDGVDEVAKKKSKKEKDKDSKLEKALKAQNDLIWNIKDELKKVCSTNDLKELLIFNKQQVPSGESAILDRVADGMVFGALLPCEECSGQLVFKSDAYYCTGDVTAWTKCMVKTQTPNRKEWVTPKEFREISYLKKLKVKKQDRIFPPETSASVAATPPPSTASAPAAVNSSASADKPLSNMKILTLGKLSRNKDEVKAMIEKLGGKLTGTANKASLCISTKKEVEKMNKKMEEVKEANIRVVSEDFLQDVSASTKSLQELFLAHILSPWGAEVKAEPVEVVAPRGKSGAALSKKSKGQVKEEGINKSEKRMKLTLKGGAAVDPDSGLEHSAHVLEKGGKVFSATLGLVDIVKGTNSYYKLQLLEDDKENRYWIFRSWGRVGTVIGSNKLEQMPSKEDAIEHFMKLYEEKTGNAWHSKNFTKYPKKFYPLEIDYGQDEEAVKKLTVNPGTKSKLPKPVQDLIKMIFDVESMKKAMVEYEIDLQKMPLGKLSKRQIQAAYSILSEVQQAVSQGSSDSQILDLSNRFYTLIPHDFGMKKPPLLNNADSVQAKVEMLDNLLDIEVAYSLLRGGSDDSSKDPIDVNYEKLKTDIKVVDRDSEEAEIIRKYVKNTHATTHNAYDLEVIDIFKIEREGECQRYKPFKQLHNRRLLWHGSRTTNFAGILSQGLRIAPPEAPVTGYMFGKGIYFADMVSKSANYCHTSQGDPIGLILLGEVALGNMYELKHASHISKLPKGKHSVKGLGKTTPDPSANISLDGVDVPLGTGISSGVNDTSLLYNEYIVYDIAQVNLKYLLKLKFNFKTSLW
# CYP3A4 = CYP3A4 (Homo sapiens, UniProt P08684); test: Inhibition of CYP3A4 at 10 uM; assay type: ADME
# CYP3A4, sequence (P08684 whole entry): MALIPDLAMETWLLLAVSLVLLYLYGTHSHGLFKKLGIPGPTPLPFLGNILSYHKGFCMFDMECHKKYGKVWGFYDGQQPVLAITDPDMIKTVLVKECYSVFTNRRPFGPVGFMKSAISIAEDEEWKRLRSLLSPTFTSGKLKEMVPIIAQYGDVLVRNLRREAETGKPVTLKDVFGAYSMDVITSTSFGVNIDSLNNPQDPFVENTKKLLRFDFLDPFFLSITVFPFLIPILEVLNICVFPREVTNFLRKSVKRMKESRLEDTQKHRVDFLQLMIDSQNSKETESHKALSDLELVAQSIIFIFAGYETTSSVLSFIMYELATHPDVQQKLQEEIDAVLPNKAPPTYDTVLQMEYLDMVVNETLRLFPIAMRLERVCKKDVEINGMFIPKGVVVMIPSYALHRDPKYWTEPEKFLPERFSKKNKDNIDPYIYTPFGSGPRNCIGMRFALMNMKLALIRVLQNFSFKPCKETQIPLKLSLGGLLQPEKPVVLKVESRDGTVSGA
# HeLa [7] = test: Antiproliferative activity against BRCA1 deficient human HeLa cells at 5 uM; assay type: functional, cell-based
# [8] = Clearance in rat; assay type: ADME, organism-based; conditions: in vivo
# [9] = Drug excretion in iv dosed rat urine after 72 hrs; assay type: ADME, organism-based; conditions: read-out: Activity
# [10] = Drug excretion in iv dosed rat bile after 72 hrs; assay type: ADME, organism-based; conditions: read-out: Activity
# HeLa [11] = test: Selectivity for BRCA1 deficient human HeLa cells over BRCA1 expressing HeLa cells; assay type: functional
# [12] = target: Voltage-gated inwardly rectifying potassium channel KCNH2 (Homo sapiens, UniProt Q12809); test: Inhibition of human ERG
# Voltage-gated inwardly rectifying potassium channel KCNH2, sequence (Q12809 whole entry): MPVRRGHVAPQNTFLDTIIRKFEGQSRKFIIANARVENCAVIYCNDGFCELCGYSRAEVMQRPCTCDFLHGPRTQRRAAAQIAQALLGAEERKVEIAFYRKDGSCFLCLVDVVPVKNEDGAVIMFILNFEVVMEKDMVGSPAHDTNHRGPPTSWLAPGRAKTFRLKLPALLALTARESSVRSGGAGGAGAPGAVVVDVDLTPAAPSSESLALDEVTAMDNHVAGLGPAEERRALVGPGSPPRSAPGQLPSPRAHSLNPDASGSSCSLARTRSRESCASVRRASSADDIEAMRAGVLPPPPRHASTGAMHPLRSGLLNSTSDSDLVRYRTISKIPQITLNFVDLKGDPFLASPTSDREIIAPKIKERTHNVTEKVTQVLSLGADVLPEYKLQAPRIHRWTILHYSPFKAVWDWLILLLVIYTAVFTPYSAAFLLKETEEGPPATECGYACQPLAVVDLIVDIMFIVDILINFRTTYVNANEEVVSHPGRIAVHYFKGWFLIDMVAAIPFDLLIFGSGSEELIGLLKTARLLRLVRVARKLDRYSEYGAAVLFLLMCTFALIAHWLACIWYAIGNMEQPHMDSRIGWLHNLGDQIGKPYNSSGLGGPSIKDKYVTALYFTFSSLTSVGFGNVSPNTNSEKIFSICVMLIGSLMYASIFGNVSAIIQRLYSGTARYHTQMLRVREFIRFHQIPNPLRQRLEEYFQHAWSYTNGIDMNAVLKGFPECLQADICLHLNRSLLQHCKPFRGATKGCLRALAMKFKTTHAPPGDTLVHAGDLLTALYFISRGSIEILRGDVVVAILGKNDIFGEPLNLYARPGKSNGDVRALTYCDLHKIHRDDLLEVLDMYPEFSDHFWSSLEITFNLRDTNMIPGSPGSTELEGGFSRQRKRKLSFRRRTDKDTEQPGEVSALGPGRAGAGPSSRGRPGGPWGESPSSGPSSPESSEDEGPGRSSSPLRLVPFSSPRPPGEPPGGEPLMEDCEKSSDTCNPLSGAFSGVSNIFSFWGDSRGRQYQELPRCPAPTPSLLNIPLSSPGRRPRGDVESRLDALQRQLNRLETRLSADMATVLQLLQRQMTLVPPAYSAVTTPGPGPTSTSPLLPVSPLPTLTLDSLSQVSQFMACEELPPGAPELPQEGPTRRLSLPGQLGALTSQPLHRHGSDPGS
# CYP2D6 = CYP2D6 (Homo sapiens, UniProt P10635); test: Inhibition of CYP2D6 at 10 uM; assay type: ADME
# CYP2D6, sequence (P10635 whole entry): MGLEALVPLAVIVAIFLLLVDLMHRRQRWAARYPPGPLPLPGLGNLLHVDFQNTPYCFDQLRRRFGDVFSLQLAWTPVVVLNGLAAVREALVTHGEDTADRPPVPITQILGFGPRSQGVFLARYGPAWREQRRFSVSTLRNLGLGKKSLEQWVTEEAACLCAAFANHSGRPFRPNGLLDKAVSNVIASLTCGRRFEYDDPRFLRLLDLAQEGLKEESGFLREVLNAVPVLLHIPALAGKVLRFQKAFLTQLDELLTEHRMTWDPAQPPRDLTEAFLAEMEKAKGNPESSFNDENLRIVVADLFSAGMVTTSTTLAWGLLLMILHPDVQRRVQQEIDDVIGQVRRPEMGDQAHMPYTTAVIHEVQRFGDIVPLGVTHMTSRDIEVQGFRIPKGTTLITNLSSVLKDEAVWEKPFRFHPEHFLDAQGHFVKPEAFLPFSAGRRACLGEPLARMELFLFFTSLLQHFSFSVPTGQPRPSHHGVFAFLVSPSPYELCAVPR
# [13] = Drug excretion in iv dosed rat urine after 24 hrs; assay type: ADME, organism-based; conditions: read-out: Activity
# [14] = Half life in rat; assay type: ADME, organism-based; conditions: in vivo
# [15] = Volume of distribution at steady state in rat; assay type: ADME, organism-based; conditions: in vivo, read-out: Vdss
# [16] = Induction of CYP450 at 10 uM relative to refampicin; assay type: ADME
IC50 [6] [nM],SMILES,CC50 (HeLa [1]) [nM],CC50 (HeLa [2]) [nM],further results
3.8,CCC1(C(=O)N2CCN(C(=O)c3cc(Cc4n[nH]c(=O)c(C)c4C)ccc3F)CC2)CCCN1 (stereo not given),24,16000,microsomal CLint [3]: 6 µL/min/mg; microsomal CLint [4]: 13 µL/min/mg; bioavailability [5]: < 3%
5.7,Cc1c(Cc2ccc(F)c(C(=O)N3CCN(C(=O)C4(N(C)C)CC4)CC3)c2)n[nH]c(=O)c1C,350,7700,
3.2,Cc1c(Cc2ccc(F)c(C(=O)N3CCN(C(=O)C4(NCC5CC5)CCC4)CC3)c2)n[nH]c(=O)c1C,24,450,
3.6,Cc1c(Cc2ccc(F)c(C(=O)N3CCN(C(=O)C4(Cc5ccc(F)cc5)CCCN4)CC3)c2)n[nH]c(=O)c1C (stereo not given),9.1,2700,inhibition at 10 µM (CYP3A4): 73%
4.5,Cc1c(Cc2ccc(F)c(C(=O)N3CCC4(CCCN4C)CC3)c2)n[nH]c(=O)c1C,100,> 5000,
1.8,C=CCC1(C(=O)N2CCN(C(=O)c3cc(Cc4n[nH]c(=O)c(C)c4C)ccc3F)CC2)CCCN1 (stereo not given),31,19000,
3.7,CNC(C)(C)C(=O)N1CCN(C(=O)c2cc(Cc3n[nH]c(=O)c(C)c3C)ccc2F)CC1,280,> 5000,microsomal CLint [3]: 7 µL/min/mg; clearance [8]: 64 mL/min/kg; microsomal CLint [4]: 10 µL/min/mg
9.7,CCN1CCCC12CCN(C(=O)c1cc(Cc3n[nH]c(=O)c(C)c3C)ccc1F)CC2,170,> 5000,
4.2,Cc1c(Cc2ccc(F)c(C(=O)N3CCN(C(=O)[C@@]4(Cc5ccc(F)cc5)CCCN4)CC3)c2)n[nH]c(=O)c1C,290,15000,
3.1,Cc1c(Cc2ccc(F)c(C(=O)N3CCN(C(=O)[C@@H]4CCCN4)CC3)c2)n[nH]c(=O)c1C,3000,> 10000,
,CNC1(C(=O)N2CCN(C(=O)c3cc(Cc4n[nH]c(=O)c(C)c4C)ccc3F)CC2)CC1,240,> 5000,
2.7,Cc1c(Cc2ccc(F)c(C(=O)N3CCN(C(=O)[C@H]4CCCN4)CC3)c2)n[nH]c(=O)c1C,220,> 10000,
3.1,CCNC1(C(=O)N2CCN(C(=O)c3cc(Cc4n[nH]c(=O)c(C)c4C)ccc3F)CC2)CCCC1,91,4000,
2.6,Cc1c(Cc2ccc(F)c(C(=O)N3CCC4(CCCN4)CC3)c2)n[nH]c(=O)c1C,49,> 5000,microsomal CLint [3]: < 1 µL/min/mg; clearance [8]: 57 mL/min/kg; half-life [14]: 3.7 h; Vd [15]: 6.7 L/kg; dose excreted at 24 h [13]: 37%; microsomal CLint [4]: < 1 µL/min/mg
2,CNC(C)(C)C(=O)N1CCN(C(=O)c2cc(Cc3c[nH]c(=O)c4cc(Cl)c(Cl)n34)ccc2F)CC1,53,> 5000,microsomal CLint [3]: 122 µL/min/mg; clearance [8]: > 200 mL/min/kg; IC50 [12]: 11000 nM; inhibition at 10 µM (CYP3A4): 25%; Activity [16]: 14%; Ratio (HeLa [11]): >100
3.3,Cc1c(Cc2ccc(F)c(C(=O)N3CCN(C(=O)C4(Cc5ccccc5)CCCN4)CC3)c2)n[nH]c(=O)c1C (stereo not given),53,> 5000,
2.5,Cc1c(Cc2ccc(F)c(C(=O)N3CCN(C(=O)[C@]4(Cc5ccc(F)cc5)CCCN4)CC3)c2)n[nH]c(=O)c1C,15,3300,
2.4,Cc1c(Cc2ccc(F)c(C(=O)N3CCN(C(=O)C4(NCC5CC5)CCCC4)CC3)c2)n[nH]c(=O)c1C,71,2100,

SMILES,IC50 [6] [nM],CC50 (HeLa [1]) [nM],CC50 (HeLa [2]) [nM],further results
Cc1c(Cc2ccc(F)c(C(=O)N3CCC4(CCN4)CC3)c2)n[nH]c(=O)c1C,4.6,> 5000,> 5000,
Cc1c(Cc2ccc(F)c(C(=O)N3CCN(C(=O)C4CCNC4)CC3)c2)n[nH]c(=O)c1C (stereo not given),3.9,> 5000,> 5000,Activity (HeLa [7]): inactive
Cc1c(Cc2ccc(F)c(C(=O)N3CCN(C(=O)C4(C)CCCN4)CC3)c2)n[nH]c(=O)c1C (stereo not given),2.8,90,> 5000,microsomal CLint [3]: < 1 µL/min/mg; clearance [8]: 38 mL/min/kg; dose excreted at 72 h [9]: 82%; dose excreted at 72 h [10]: 3%; Ratio (HeLa [11]): 30; microsomal CLint [4]: < 1 µL/min/mg; bioavailability [5]: < 3%
O=C(c1cc(Cc2c[nH]c(=O)c3cc(Cl)c(Cl)n23)ccc1F)N1CCC2(CCCN2)CC1,2.5,48,> 5000,microsomal CLint [3]: 65 µL/min/mg; clearance [8]: 130 mL/min/kg; IC50 [12]: 12000 nM; inhibition at 10 µM (CYP2D6): 35%; Ratio (HeLa [11]): >100
Cc1c(Cc2ccc(F)c(C(=O)N3CCN(C(=O)C4(Nc5ccccc5)CCCC4)CC3)c2)n[nH]c(=O)c1C,3.9,130,870,
Cc1c(Cc2ccc(F)c(C(=O)N3CCN(C(=O)C(C)(C)N(C)C)CC3)c2)n[nH]c(=O)c1C,1.8,360,> 2500,
Cc1c(Cc2ccc(F)c(C(=O)N3CCN(C(=O)[C@@]4(C)CCN4)CC3)c2)n[nH]c(=O)c1C,3.1,78,> 40000,microsomal CLint [3]: < 1 µL/min/mg; dose excreted at 24 h [13]: 11%; microsomal CLint [4]: 3 µL/min/mg; bioavailability [5]: < 3%
CNC1(C(=O)N2CCN(C(=O)c3cc(Cc4n[nH]c(=O)c(C)c4C)ccc3F)CC2)CCCC1,2.7,81,> 5000,
Cc1c(Cc2ccc(F)c(C(=O)N3CCN(C(=O)C4(N5CCCC5)CCCC4)CC3)c2)n[nH]c(=O)c1C,2.7,89,1500,
Cc1c(Cc2ccc(F)c(C(=O)N3CCN(C(=O)[C@@]4(C)CCCN4)CC3)c2)n[nH]c(=O)c1C,1.3,45,> 5000,Ratio (HeLa [11]): 100
Cc1c(Cc2ccc(F)c(C(=O)N3CCN(C(=O)C4(C)CCCCN4)CC3)c2)n[nH]c(=O)c1C (stereo not given),12,2000,> 20000,
Cc1c(Cc2ccc(F)c(C(=O)N3CCN(C(=O)C4(NCC5CC5)CCCCC4)CC3)c2)n[nH]c(=O)c1C,3.5,170,1900,
Cc1c(Cc2ccc(F)c(C(=O)N3CCN(C(=O)[C@]4(C)CCCN4)CC3)c2)n[nH]c(=O)c1C,3.8,780,> 40000,
Cc1c(Cc2ccc(F)c(C(=O)N3CCN(C(=O)C4(C)CCCO4)CC3)c2)n[nH]c(=O)c1C (stereo not given),2.8,380,11000,
Cc1c(Cc2ccc(F)c(C(=O)N3CCC4(CCNC4)CC3)c2)n[nH]c(=O)c1C,4.7,> 5000,> 5000,
